In PMC8923172 (Antimicrobial Agents and Chemotherapy, 2022):
Read-outs that look alike come from different tables or passages of the source. Marks after values point to notes of the source that are not given here. Residues, ends and D or L forms follow the SMILES beside them.

Experiments:
[1] = for Cmax: 20-min i.v. infusion, n=12, estimate (SE); for AUCτ / λz: i.v. infusion, n=12, pooled
[2] = Toxicity studies in cynomolgus monkeys: mortality, MTD, NOAEL; type: in vivo
In short: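 Cynomolgus monkeys were studied in two designs. Non-GLP range-finding: single ascending i.v. doses (0.3-10 mg/kg), then 15 mg/kg daily for 7 days, 1/sex; MTD was based on mortality, clinical observations and body weight. GLP: 0, 5, 10 or 15 mg/kg/day for 10 days by 60-min infusion, with a recovery group. NOAEL drew on clinical signs, clinical pathology and histopathology.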

[3] = Coagulation in cynomolgus monkeys at the end of treatment; type: in vivo; conditions: median (IQR)
In short: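 GLP 10-day study in male and female cynomolgus monkeys (n = 3-5/sex/group) dosed once daily with 0 (placebo), 5, 10 or 15 mg/kg test compound by i.v. infusion over 60 ± 5 min. Hematology, serum chemistry and coagulation were taken at end of treatment and reported as median (IQR). Dose groups were compared by Kruskal-Wallis with Dunn's multiple comparison test.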

CC[C@H](C)[C@@H]1NC(=O)[C@@H]2CSSC[C@H](NC(=O)[C@H](CCCNC(=N)N)NC(=O)[C@@H]3CSSC[C@H](NC1=O)C(=O)N[C@@H]([C@@H](C)O)C(=O)N[C@@H](CCCNC(=N)N)C(=O)NCC(=O)N[C@@H](Cc1ccccc1)C(=O)N3)C(=O)N[C@@H](CC(C)C)C(=O)N[C@H]1CSSC[C@H](NC(=O)[C@H](C(C)C)NC(=O)CNC(=O)[C@H](CCCNC(=N)N)NC(=O)[C@H](CCCNC(=N)N)NC1=O)C(=O)N[C@@H](CCCNC(=N)N)C(=O)N2 [RTD-1, Rhesus theta (θ) defensin-1] (HELM PEPTIDE1{G.F.C.R.C.L.C.R.R.G.V.C.R.C.I.C.T.R}$PEPTIDE1,PEPTIDE1,3:R3-16:R3|PEPTIDE1,PEPTIDE1,5:R3-14:R3|PEPTIDE1,PEPTIDE1,7:R3-12:R3|PEPTIDE1,PEPTIDE1,1:R1-18:R2$$$V2.0)
Cmax ([1]; 5 mg/kg Day 1): 7,468 (1,202)^b ng/mL
AUCτ ([1]; 5 mg/kg Day 1): 14,956 ng · h/mL
λz ([1]; 5 mg/kg Day 1): 0.056 h⁻¹
AUCτ ([1]; 5 mg/kg Day 7): 12,468 ng · h/mL
λz ([1]; 5 mg/kg Day 7): 0.104 h⁻¹
AUCτ on day 7 lower than AUC0-∞ on day 1 ([1]; 5 mg/kg/day): 22%
Cmax ([1]; 10 mg/kg Day 1): 27,533 (1,419)* ng/mL
AUCτ ([1]; 10 mg/kg Day 1): 41,669 ng · h/mL
λz ([1]; 10 mg/kg Day 1): 0.148 h⁻¹
λz ([1]; 10 mg/kg Day 7): 0.133 h⁻¹
AUCτ on day 7 lower than AUC0-∞ on day 1 ([1]; 10 mg/kg/day): 19%
Cmax ([1]; 20 mg/kg Day 1): 35,400 (5,350)# ng/mL
λz ([1]; 20 mg/kg Day 1): 0.221 h⁻¹
plasma levels during the recovery period (day 25) ([1]; all rats except one female at 10 mg/kg): undetectable
increase in AUC0-∞ from 5 mg/kg to 20 mg/kg ([1]; single ascending dose): 8 fold
mortality (found dead day 15, determined unrelated to treatment) (5 mg/kg/day): 1 out of 16
LOAEL (i.v.): 20 mg/kg
NOAEL (i.v. once daily x7 days): 10 mg/kg/day
acute, treatment-related mortality (single i.v. 20 mg/kg, day 1): 5 out of 12
mortality ([2]; GLP 10-day repeat-dose TK study, any dose level (5-15 mg/kg/day)): no mortality or unscheduled euthanasia
NOAEL ([2]; GLP 10-day repeat-dose i.v.): 15 mg/kg/day
APTT ([3]; female, 5 mg/kg): 22.40 (2.05) s
Fibrinogen ([3]; female, 5 mg/kg): 238.00 (40.50) mg/dL
PT ([3]; female, 5 mg/kg): 12.20 (0.25) s
APTT ([3]; female, 10 mg/kg): 20.80 (0.55) s
Fibrinogen ([3]; female, 10 mg/kg): 294.00 (7.50) mg/dL
PT ([3]; female, 10 mg/kg): 11.80 (0.25) s
APTT ([3]; female, 15 mg/kg): 22.60 (0.90) s
Fibrinogen ([3]; female, 15 mg/kg): 300.00 (57.00)^d mg/dL
PT ([3]; female, 15 mg/kg): 12.30 (0.50) s
APTT ([3]; male, 5 mg/kg): 21.60 (0.80) s
Fibrinogen ([3]; male, 5 mg/kg): 306.00 (49.50) mg/dL
PT ([3]; male, 5 mg/kg): 12.00 (0.55) s
APTT ([3]; male, 10 mg/kg): 21.10 (0.45) s
Fibrinogen ([3]; male, 10 mg/kg): 285.00 (22.50) mg/dL
PT ([3]; male, 10 mg/kg): 12.00 (0.25) s
APTT ([3]; male, 15 mg/kg): 22.10 (1.65) s
Fibrinogen ([3]; male, 15 mg/kg): 336.00 (114.00) mg/dL
PT ([3]; male, 15 mg/kg): 12.25 (0.83) s
